{"data": "Published values pooled from the literature", "note": "Compare with care: the assays were run in different laboratories."}
{"Compound": "Cc1ccc2[nH]nc(-c3nnc(Nc4ccc(O)cc4)s3)c2c1", "target or system": "Serratia marcescens", "assay": "microbial growth", "system": "ATCC8100", "endpoint": "MIC", "value": "62.8 µg/mL"}
{"Compound": "O=C(Nc1ccc(Cl)cc1)Nc1cccc(-c2cn(Cc3cccc(Br)c3)nn2)c1", "target or system": "NCI-H1299", "assay": "cell growth or viability, CCK-8", "setting": "50 µM, 72 h", "endpoint": "viability", "value": "94.7%"}
{"Compound": "Cc1ccc(-c2cc(-c3ccc(OCc4ccccc4)cc3)nc3c(N=Nc4ccc(F)cc4)c(N)nn23)cc1", "target or system": "Enterobacter cloacae", "assay": "microbial killing", "system": "ATCC23355", "endpoint": "MBC", "value": "125 µg/mL"}
{"Compound": "O=C(Nc1ccc(-c2cn(Cc3ccc(Br)cc3)nn2)cc1)Nc1ccccc1Br", "target or system": "NCI-H1299", "assay": "cell growth or viability, CCK-8", "setting": "50 µM, 72 h", "endpoint": "viability", "value": "115%"}
{"Compound": "CN(C)CCNC(=O)c1ccc(-c2nc3ccc4[nH]ncc4c3c3c2CCCC3)c(F)c1", "target or system": "22Rv1", "assay": "cell growth or viability", "setting": "72 h", "endpoint": "GI50", "value": "1.28 µM"}
{"Compound": "Cc1ccc(N=Nc2c(N)nn3c(-c4ccco4)cc(-c4ccc(OCc5ccccc5)cc4)nc23)cc1", "target or system": "Enterobacter cloacae", "assay": "microbial killing", "system": "ATCC23355", "endpoint": "MBC", "value": "125 µg/mL"}
{"Compound": "COc1ccc(NC(=O)NCc2cn(Cc3ccc(Cl)cc3)nn2)cc1", "target or system": "NCI-H1299", "assay": "cell growth or viability, CCK-8", "setting": "50 µM, 72 h", "endpoint": "viability", "value": "79.3%"}
{"Compound": "Cc1ccc(N=Nc2c(N)nn3c(-c4ccc(C)cc4)cc(-c4ccc(OCc5ccccc5)cc4)nc23)cc1", "target or system": "Enterobacter cloacae", "assay": "microbial killing", "system": "ATCC23355", "endpoint": "MBC", "value": "62.5 µg/mL"}
{"Compound": "COc1ccc(NC(=O)Nc2ccc(-c3cn(Cc4ccc(Br)cc4)nn3)cc2)cc1", "target or system": "NCI-H1299", "assay": "cell growth or viability, CCK-8", "setting": "50 µM, 72 h", "endpoint": "viability", "value": "106%"}
{"Compound": "O=C(Nc1ccc(Cl)cc1)Nc1cccc(-c2cn(Cc3ccc(Cl)cc3)nn2)c1", "target or system": "NCI-H1299", "assay": "cell growth or viability, CCK-8", "setting": "50 µM, 72 h", "endpoint": "viability", "value": "76.3%"}
{"Compound": "COc1ccc(NC(=O)Nc2ccc(-c3cn(Cc4ccc(Cl)cc4)nn3)cc2)cc1", "target or system": "NCI-H1299", "assay": "cell growth or viability, CCK-8", "setting": "50 µM, 72 h", "endpoint": "viability", "value": "97.9%"}
{"Compound": "COc1ccc(N=Nc2c(N)nn3c(-c4ccco4)cc(-c4ccc(OCc5ccccc5)cc4)nc23)cc1", "target or system": "Enterobacter cloacae", "assay": "microbial killing", "system": "ATCC23355", "endpoint": "MBC", "value": "62.5 µg/mL"}
{"Compound": "Cc1ccc2[nH]nc(-c3nnc(Nc4ccc(C(F)(F)F)cc4)s3)c2c1", "target or system": "Serratia marcescens", "assay": "microbial growth", "system": "ATCC8100", "endpoint": "MIC", "value": "62.8 µg/mL"}
{"Compound": "O=C(NCc1cn(Cc2ccc(Br)cc2)nn1)Nc1ccccc1Br", "target or system": "NCI-H1299", "assay": "cell growth or viability, CCK-8", "setting": "50 µM, 72 h", "endpoint": "viability", "value": "89.2%"}
{"Compound": "Cc1n[nH]c2ccc3nc(-c4ccc(C(=O)NCCN(C)C)cc4)c4c(c3c12)CCCC4", "target or system": "22Rv1", "assay": "cell growth or viability", "setting": "72 h", "endpoint": "GI50", "value": "1.78 µM"}
{"Compound": "O=C(Nc1ccc(-c2cn(Cc3ccc(Cl)cc3)nn2)cc1)Nc1ccccc1Br", "target or system": "NCI-H1299", "assay": "cell growth or viability, CCK-8", "setting": "50 µM, 72 h", "endpoint": "viability", "value": "109%"}
{"Compound": "Cc1n[nH]c2ccc3nc(-c4ccc(C(=O)NCCN(C)C)cc4)c4c(c3c12)CCCCC4", "target or system": "22Rv1", "assay": "cell growth or viability", "setting": "72 h", "endpoint": "GI50", "value": "7.15 µM"}
{"Compound": "COc1ccc(N=Nc2c(N)nn3c(-c4ccc(Cl)cc4Cl)cc(-c4ccc(OCc5ccccc5)cc4)nc23)cc1", "target or system": "Enterobacter cloacae", "assay": "microbial killing", "system": "ATCC23355", "endpoint": "MBC", "value": "250 µg/mL"}
